In ChEMBL document CHEMBL1154872, “Design, synthesis, and biological evaluation of novel pyrimidine derivatives as CDK2 inhibitors” (Eur J Med Chem, 2010):
pIC50: −log10 of the molar value.

Legend:
[1] = molecular target: Cyclin-dependent kinase 2/cyclin A (Homo sapiens, UniProt P24941); test: Inhibition of human recombinant CDK2/cyclin A expressed in baculovirus-infected insect Sf21 cells after 10 mins
[2] = molecular target: Epidermal growth factor receptor (Homo sapiens, UniProt P00533); test: Inhibition of EGFR
Epidermal growth factor receptor, sequence (P00533 whole entry): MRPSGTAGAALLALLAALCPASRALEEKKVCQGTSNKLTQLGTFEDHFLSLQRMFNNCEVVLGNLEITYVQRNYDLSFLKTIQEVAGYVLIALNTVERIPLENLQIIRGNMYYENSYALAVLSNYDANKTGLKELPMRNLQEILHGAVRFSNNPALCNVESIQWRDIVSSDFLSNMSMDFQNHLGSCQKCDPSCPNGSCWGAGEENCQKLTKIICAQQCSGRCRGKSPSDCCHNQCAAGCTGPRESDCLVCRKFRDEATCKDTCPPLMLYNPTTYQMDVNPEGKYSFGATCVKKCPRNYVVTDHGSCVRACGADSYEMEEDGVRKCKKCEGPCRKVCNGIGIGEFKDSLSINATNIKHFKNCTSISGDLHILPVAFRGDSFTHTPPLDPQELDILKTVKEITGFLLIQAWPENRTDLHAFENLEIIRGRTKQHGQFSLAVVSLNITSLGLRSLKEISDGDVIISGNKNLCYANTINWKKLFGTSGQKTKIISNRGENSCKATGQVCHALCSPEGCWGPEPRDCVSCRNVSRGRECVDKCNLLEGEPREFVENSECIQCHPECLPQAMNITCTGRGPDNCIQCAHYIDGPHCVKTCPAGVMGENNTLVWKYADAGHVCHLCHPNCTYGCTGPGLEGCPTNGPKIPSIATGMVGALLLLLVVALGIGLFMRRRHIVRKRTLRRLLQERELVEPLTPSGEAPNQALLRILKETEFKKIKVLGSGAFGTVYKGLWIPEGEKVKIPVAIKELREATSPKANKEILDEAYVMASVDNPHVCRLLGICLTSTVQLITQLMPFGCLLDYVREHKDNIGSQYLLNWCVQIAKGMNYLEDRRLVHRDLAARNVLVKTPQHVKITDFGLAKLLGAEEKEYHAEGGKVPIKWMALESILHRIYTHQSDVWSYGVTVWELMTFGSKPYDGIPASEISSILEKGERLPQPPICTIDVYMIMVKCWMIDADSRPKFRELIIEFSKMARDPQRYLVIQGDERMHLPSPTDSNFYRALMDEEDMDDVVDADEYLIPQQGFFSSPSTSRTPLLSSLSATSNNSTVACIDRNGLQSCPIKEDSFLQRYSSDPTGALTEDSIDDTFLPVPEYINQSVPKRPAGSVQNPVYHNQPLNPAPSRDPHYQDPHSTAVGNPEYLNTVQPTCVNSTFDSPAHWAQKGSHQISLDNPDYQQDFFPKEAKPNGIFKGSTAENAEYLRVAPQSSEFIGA

A-431 = test: Growth inhibition of human A431 cells after 2 days by sulforhodamine B assay; assay type: functional; settings: A-431, 48 h
Outline: (§1)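 Cells kept in RPMI 1640 with 10% FBS at 37 °C, 5% CO2; 1000 cells/well plated, compounds added next day at various concentrations, 2 days exposure. Fixed with 4% formalin 30 min, stained 0.1% SRB 30 min, acetic acid washes, dye eluted in 0.1 M Tris-HCl pH 8.0, A520 read. Triplicate, averaged; time-zero absorbance = 0%, untreated 2-day growth = 100%.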

HCT-116 = test: Growth inhibition of human HCT116 cells after 2 days by sulforhodamine B assay; assay type: functional; settings: HCT-116, 48 h; outline: as §1

pIC50 [1]	pIC50 [2]	GI50 (A-431)	GI50 (HCT-116)	Compound
4.24	4.05	69.2 µM	77.5 µM	CC1=C(C(=O)Nc2cccc([N+](=O)[O-])c2)C(c2ccc(O)cc2O)NC(Nc2ccc(S(=O)(=O)Nc3ncccn3)cc2)=N1 (centres undefined)
4.94	4.10	3.94 µM	8.99 µM	CC1=C(C(=O)Nc2cccc([N+](=O)[O-])c2)C(c2ccc(O)cc2O)NC(Nc2ccc(S(=O)(=O)Nc3nc(C)cc(C)n3)cc2)=N1 (centres undefined)
6.05	< 4.00	2.94 µM	16.6 µM	CC1=C(C(=O)Nc2cccc([N+](=O)[O-])c2)C(c2ccc(O)cc2O)NC(Nc2ccc(S(=O)(=O)Nc3cc(C)on3)cc2)=N1 (centres undefined)
6.52	4.09	2.78 µM	4.5 µM	CC1=C(C(=O)Nc2cccc([N+](=O)[O-])c2)C(c2ccc(O)cc2O)NC(NN2C(=O)/C(=C\c3cccs3)SC2=S)=N1 (centres undefined)
4.55	< 4.00	24.3 µM	16.6 µM	CC1=C(C(=O)Nc2cccc([N+](=O)[O-])c2)C(c2ccc(O)cc2O)NC(NN2C(=O)/C(=C\c3ccccc3)SC2=S)=N1 (centres undefined)
< 4.00	4.32	24.3 µM	47.7 µM	CC1=C(C(=O)Nc2cccc([N+](=O)[O-])c2)C(c2ccc(O)cc2O)NC(NN)=N1 (centres undefined)
6.40	4.00	28.9 µM	> 100 µM	CC1=C(C(=O)Nc2cccc([N+](=O)[O-])c2)C(c2ccc(O)cc2O)NC(NN2C(=O)/C(=C\c3ccco3)SC2=S)=N1 (centres undefined)
4.64	< 4.00	19.1 µM	38.2 µM	CC1=C(C(=O)Nc2cccc([N+](=O)[O-])c2)C(c2ccc(O)cc2O)NC(N/N=C/c2cccs2)=N1 (centres undefined)
6.05	< 4.00	28.9 µM	10.9 µM	Cc1nc(S(=O)(=O)Cc2ccccc2)nc(-c2ccc(O)cc2O)c1C(=O)Nc1cccc([N+](=O)[O-])c1
5.42	< 4.00	2.91 µM	8.89 µM	CC1=C(C(=O)Nc2cccc([N+](=O)[O-])c2)C(c2ccc(O)cc2O)NC(N/N=C/c2ccco2)=N1 (centres undefined)
4.35	4.22	31.9 µM	28.2 µM	CC1=C(C(=O)Nc2ccc(C)cc2)C(c2ccc(O)cc2O)NC(Nc2ccc([N+](=O)[O-])cc2Cl)=N1 (centres undefined)
4.33	< 4.00	35.6 µM	> 100 µM	CC1=C(C(=O)Nc2cccc([N+](=O)[O-])c2)C(c2ccc(O)cc2O)NC(NCc2ccccc2)=N1 (centres undefined)
5.09	< 4.00	3.94 µM	10.9 µM	CC1=C(C(=O)Nc2cccc([N+](=O)[O-])c2)C(c2ccc(O)cc2O)NC(Nc2ccc([N+](=O)[O-])cc2Cl)=N1 (centres undefined)
4.32	< 4.00	32 µM	23.4 µM	Cc1ccc(NC(=O)c2c(C)nc(S(=O)(=O)Cc3ccccc3)nc2-c2ccc(O)cc2O)cc1
4.60	4.03	20.8 µM	14.5 µM	CC1=C(C(=O)Nc2ccc(C)cc2)C(c2ccc(O)cc2O)NC(SCc2ccccc2)=N1 (centres undefined)
4.61	4.25	> 100 µM	29 µM	CC1=C(C(=O)Nc2cccc([N+](=O)[O-])c2)C(c2ccc(O)cc2O)NC(SCc2ccccc2)=N1 (centres undefined)
4.99	< 4.00	15.8 µM	> 100 µM	CC1=NN(C2=NC(C)=C(C(=O)Nc3cccc([N+](=O)[O-])c3)C(c3ccc(O)cc3O)N2)C(=O)/C1=C/c1ccco1 (centres undefined)
5.51	< 4.00	37.1 µM	26.5 µM	CC1=NN(C2=NC(C)=C(C(=O)Nc3cccc([N+](=O)[O-])c3)C(c3ccc(O)cc3O)N2)C(=O)/C1=C/c1cccs1 (centres undefined)
< 4.00	4.63	42.7 µM	66.7 µM	CC1=C(C(=O)Nc2ccc(C)cc2)C(c2ccc(O)cc2O)NC(NCc2ccccc2)=N1 (centres undefined)
–	–	0.18 µM	0.13 µM	COc1cccc2c1C(=O)c1c(O)c3c(c(O)c1C2=O)C[C@@](O)(C(=O)CO)C[C@@H]3O[C@H]1C[C@H](N)[C@H](O)[C@H](C)O1 [DOXORUBICIN]
6.30	–	–	–	CC[C@H](CO)Nc1nc(NCc2ccccc2)c2c(n1)N(C(C)C)CN2 [RESCOVITINE]
